This passage reports IC50 and Activity results from ChEMBL document CHEMBL4732188, “SARs of a novel series of s-triazine compounds targeting vimentin to induce methuotic phenotype” (Eur J Med Chem, 2021).

The subject of one assay is U-87 MG. Description: Antiproliferative activity against human U87 cells assessed as reduction in cell growth incubated for 4 days by cell-titer glo assay. In kind it is functional, cell-based, U-87MG ATCC. To be noted: 96 h. The method, boiled down:
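Cells grown in RPMI1640 with 10% FBS, 2 mM glutamine and penicillin-streptomycin at 37 °C, 5% CO₂. Viability read as ATP by CellTiter-Glo luminescence. IC50 as mean ± SD from triplicate experiments.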

Assay [1] relates to U-87MG ATCC. Description: Induction of vacuolization in human U87 cells at 1 uM by microscopic analysis.
The next assay concerns HCT-15. Description: Induction of vacuolization in human HCT-15 cells at 100 nM by microscopic analysis. In kind it is functional, cell-based.
For the next assay, the system named is LNCaP. Description: Induction of vacuolization in human LNCaP cells at 100 nM by microscopic analysis. In kind it is functional, cell-based.
The test system of a further assay is HepG2. Description: Induction of vacuolization in human HepG2 cells at 100 nM by microscopic analysis. In kind it is functional, cell-based.
Another assay deals with OVCAR-3. Description: Induction of vacuolization in human OVCAR-3 cells at 100 nM by microscopic analysis. The assay is classed as functional, cell-based.
For another assay, the system named is SK-MEL-28. Description: Induction of vacuolization in human SK-MEL-28 cells at 100 nM by microscopic analysis. In kind it is functional, cell-based.
The next assay deals with NCI-H522. Description: Induction of vacuolization in human NCI-H522 cells at 100 nM by microscopic analysis. The assay is classed as functional, cell-based.
In assay [2] the test system is U-87MG ATCC. Description: Induction of vacuolization in human U87 cells at 31.6 nM incubated for 4 days by microscopic analysis. The assay is classed as functional, cell-based. Conditions: time 4.0 day. Summed up: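 Cytoplasmic vacuolization was first screened visually by microscope in U87 cells treated with each compound at 1. Positive compounds were then titrated down to 0.01. Each was scored by its minimal effective concentration: 5 if vacuoles were significant at 10 nM, 4 at 31.6 nM, and so on downward.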

In another assay the target is Vimentin (Homo sapiens) (UniProt P08670). Description: Binding affinity to vimentin in human U87 cells at 100 nM incubated for 2 hrs by MALDI-MS/MS analysis. In kind it is cell-based. Summed up:
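Live U87 cells treated with the alkyne photoaffinity probe at 100 nM (DMSO control), then UV irradiated (315-385 nm, 30 min) through the flask bottom. Lysed in Hepes buffer pH 7.5 and click-reacted with biotin-N₃ (1 mM CuSO₄, 1 mM TCEP). Streptavidin-agarose enrichment, 10% SDS-PAGE separation, then LC-MS/MS identification.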

For assay [3], the system named is U-87MG ATCC. As to the kind of experiment: Induction of methuosis in human U87 cells assessed as increase in intracellular vacuolization in para nuclear region at 10 nM measured < 2 hrs by microscopic analysis. The assay is classed as functional, cell-based. To be noted: time hrs <2.
Assay [4] relates to U-87MG ATCC. As to the kind of experiment: Induction of methuosis in human U87 cells assessed as macropinocytosis by measuring cytoplasmic vacuolization at 10 nM incubated for 24 hrs by […] staining based confocal microscopic analysis. In kind it is functional, cell-based. The method, boiled down: (§1)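 U87 cells were cultured in RPMI1640 with 10% FBS at 37 °C, 5% CO₂, and compound-treated for 24 h across 0.01-10. Cytoplasmic vacuolization was imaged by microscopy, with time-lapse confocal tracking of vesicle movement, vacuole fusion, cell rounding and disintegration. Macropinocytic origin was checked by lucifer yellow uptake and by staining with ER and Golgi markers.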

Assay [5] concerns U-87MG ATCC. Description: Induction of methuosis in human U87 cells assessed as increase in accumulation of small vesicles at 10 nM measured after 24 hrs by […] staining based microscopic analysis. The assay is classed as functional, cell-based. The method, boiled down: as §1
The test system of assay [6] is U-87MG ATCC. Description: Induction of methuosis in human U87 cells assessed as increase in number of cytoplasmic vacuoles at 10 nM measured after 24 hrs by […] staining based microscopic analysis. In kind it is functional, cell-based. The method, boiled down:
as §1

The test system of assay [7] is U-87MG ATCC. Description: Induction of methuosis in human U87 cells assessed as increase in size of cytoplasmic vacuoles at 10 nM measured after 24 hrs by […] staining based microscopic analysis. In kind it is functional, cell-based. Summed up:
as §1

Assay [8] has as its system U-87MG ATCC. As to the kind of experiment: Induction of methuosis in human U87 cells assessed as rounded cytoplasmic vacuoles at 10 nM measured after 24 hrs by […] staining based microscopic analysis. In kind it is functional, cell-based. Summed up:
as §1

Assay [9] has as its system U-87MG ATCC. As to the kind of experiment: Induction of methuosis in human U87 cells assessed as disintegrated cytoplasmic vacuoles at 10 nM measured after 24 hrs by […] staining based microscopic analysis. In kind it is functional, cell-based. The method, boiled down: as §1

Molecules are shown by their SMILES. pIC50: −log10 of the molar value. Activity calls are given as the source filed them. The calls are words filed in the database; no cut-off is given here.

Chain of Vimentin (Homo sapiens) (P08670 whole entry): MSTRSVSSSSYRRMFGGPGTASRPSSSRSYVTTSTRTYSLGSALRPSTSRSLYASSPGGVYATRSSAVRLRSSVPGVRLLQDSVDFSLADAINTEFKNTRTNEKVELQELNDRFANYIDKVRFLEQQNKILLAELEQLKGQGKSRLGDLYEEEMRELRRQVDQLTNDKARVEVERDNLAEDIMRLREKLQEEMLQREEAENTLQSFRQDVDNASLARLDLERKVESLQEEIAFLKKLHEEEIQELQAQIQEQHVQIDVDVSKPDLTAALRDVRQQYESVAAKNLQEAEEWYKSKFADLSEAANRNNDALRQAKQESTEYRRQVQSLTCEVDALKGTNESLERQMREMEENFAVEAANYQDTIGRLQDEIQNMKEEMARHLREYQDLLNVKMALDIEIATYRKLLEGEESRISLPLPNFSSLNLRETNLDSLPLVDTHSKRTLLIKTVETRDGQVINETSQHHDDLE

For orientation: pIC50 means the negative decadic logarithm of the IC50, by convention in mol/L. For `O=C(Nc1ccc(Cl)cc1)Nc1cccc(Nc2nc(/C=C/c3ccccc3)nc(N3CCOCC3)n2)c1`, the pIC50 in the assay on U-87 MG is 6.00. In addition, the outcome with U-87MG ATCC [1] was inactive.

As for `O=C(Nc1ccc(Nc2nc(/C=C/c3ccccc3)nc(N3CCOCC3)n2)cc1)Nc1ccc(C(=O)NCCN2CCCCC2)cc1`, the pIC50 in the assay on U-87 MG was 5.95. In the assay on U-87MG ATCC [1], the result was Active.

`CN(C)c1nc(/C=C/c2cccc([N+](=O)[O-])c2)nc(Nc2ccc(NC(=O)Nc3ccc(Cl)cc3)cc2)n1`: the pIC50 in the assay with U-87 MG is 5.29. Moreover, the outcome with U-87MG ATCC [1] was inactive.

In the case of `O=C(Nc1ccc(F)cc1)Nc1ccc(Nc2nc(/C=C/c3cccc(Cl)c3)nc(N3CCOCC3)n2)cc1`, in the assay with U-87 MG, the pIC50 was 5.88. The result with U-87MG ATCC [1] was Active.

As to `CC1CCN(C(=O)c2ccc(NC(=O)Nc3ccc(Nc4nc(/C=C/c5ccccc5)nc(N5CCOCC5)n4)cc3)cc2)CC1`, in the assay on U-87 MG, the pIC50 was 6.06. For the same molecule, the result in the assay with U-87MG ATCC [1] was Active.

Regarding `O=C(Nc1ccc(Cl)cc1)Nc1ccc(Nc2nc(/C=C/c3cccc([N+](=O)[O-])c3)nc(N3CCOCC3)n2)cc1`, the pIC50 in the assay on U-87 MG was 5.77. Further, the result in the assay on HCT-15, with LNCaP, with HepG2, in the assay on OVCAR-3, in the assay on SK-MEL-28 and in the assay with NCI-H522 was Active. Moreover, the outcome in the assay with U-87MG ATCC [1] was Active.

On to `CN(C)CCCNC(=O)c1ccc(NC(=O)Nc2ccc(Nc3nc(/C=C/c4ccccc4)nc(N4CCOCC4)n3)cc2)cc1`, for which the pIC50 with U-87 MG was 5.64. In addition, in the assay on U-87MG ATCC [1], the result was Active.

`O=C(Nc1ccc(Nc2nc(/C=C/c3ccccc3)nc(N3CCOCC3)n2)cc1)Nc1ccc(C(=O)NCCN2CCOCC2)cc1`: the pIC50 with U-87 MG is 6.26. For the same molecule, the outcome in the assay on U-87MG ATCC [1] was Active.

In the case of `O=C(Nc1ccc(Cl)cc1)Nc1ccc(Nc2nc(/C=C/c3cccc([N+](=O)[O-])c3)nc(N3CCCC3)n2)cc1`, the pIC50 with U-87 MG is 5.35. The outcome in the assay with U-87MG ATCC [1] was inactive.

As for `O=C(Nc1ccc(Nc2nc(/C=C/c3ccccc3)nc(N3CCOCC3)n2)cc1)Nc1ccc(C(=O)NCCN2CCCC2)cc1`, the pIC50 in the assay with U-87 MG was 5.84. In addition, the outcome in the assay with U-87MG ATCC [1] was Active.

As to `CN(C)C(=O)c1ccc(NC(=O)Nc2ccc(Nc3nc(/C=C/c4ccccc4)nc(N4CCOCC4)n3)cc2)cc1`, in the assay with U-87 MG, the pIC50 is 6.28. Moreover, the result in the assay with U-87MG ATCC [1] was Active.

`O=C(Nc1ccc(F)cc1)Nc1ccc(Nc2nc(/C=C/c3ccc(Cl)cc3)nc(N3CCOCC3)n2)cc1`: the pIC50 with U-87 MG is 5.60. Besides, the result with U-87MG ATCC [1] was Active.

For the molecule `O=C(Nc1ccc(Nc2nc(/C=C/c3ccc(Cl)cc3)nc(N3CCOCC3)n2)cc1)Nc1cccc(F)c1`, the pIC50 with U-87 MG was 5.36. In addition, the outcome with U-87MG ATCC [1] was Active.

`O=C(Nc1ccc(F)cc1)Nc1ccc(Nc2nc(/C=C/c3ccccc3)nc(N3CCOCC3)n2)cc1`: in the assay on U-87 MG, the pIC50 was 5.32. The outcome with U-87MG ATCC [1] was Active.

As to `C#CCCC1(CCNC(=O)c2ccc(NC(=O)Nc3ccc(Nc4nc(/C=C/c5ccccc5)nc(N5CCOCC5)n4)cc3)cc2)N=N1`, the result in the assay on U-87MG ATCC [2] and on Vimentin (Homo sapiens) was Active.

With `CN(C)CCNC(=O)c1ccc(NC(=O)Nc2ccc(Nc3nc(/C=C/c4ccccc4)nc(N4CCOCC4)n3)cc2)cc1`, in the assay on U-87 MG, the pIC50 was 5.61. The outcome with U-87MG ATCC [1] was Active.

On to `O=C(Nc1ccc(Cl)cc1)Nc1ccc(Nc2nc(/C=C/c3cccc([N+](=O)[O-])c3)nc(N3CC(O)C3)n2)cc1`, for which the pIC50 in the assay with U-87 MG is 5.88. Moreover, the outcome in the assay with U-87MG ATCC [1] was inactive.

On to `O=C(Nc1ccc(Cl)cc1)Nc1cccc(Nc2nc(/C=C/c3cccc(Cl)c3)nc(N3CCOCC3)n2)c1`, for which, in the assay on U-87 MG, the pIC50 is 5.66. Moreover, the outcome in the assay with U-87MG ATCC [1] was inactive.

Regarding `O=C(Nc1ccc(F)cc1)Nc1ccc(Nc2nc(/C=C/c3cccc([N+](=O)[O-])c3)nc(N3CCOCC3)n2)cc1`, the pIC50 with U-87 MG was 5.95. Moreover, the result in the assay on U-87MG ATCC [1] was Active.

For `CN1CCN(C(=O)c2ccc(NC(=O)Nc3ccc(Nc4nc(/C=C/c5ccccc5)nc(N5CCOCC5)n4)cc3)cc2)CC1`, the pIC50 in the assay on U-87 MG is 6.64. For the same molecule, in the assay with U-87MG ATCC [1], the outcome was Active.

Turning to `CN1CCN(c2nc(/C=C/c3cccc([N+](=O)[O-])c3)nc(Nc3ccc(NC(=O)Nc4ccc(Cl)cc4)cc3)n2)CC1`, in the assay on U-87 MG, the pIC50 was 5.92. Further, the result in the assay on U-87MG ATCC [1] was inactive.

For the molecule `O=C(Nc1ccc(Cl)cc1)Nc1cccc(Nc2nc(/C=C/c3cccc([N+](=O)[O-])c3)nc(N3CCOCC3)n2)c1`, the pIC50 in the assay with U-87 MG is 5.44. Besides, the outcome in the assay with U-87MG ATCC [1] was inactive.

As to `O=C(Nc1ccc(Cl)cc1)Nc1ccc(Nc2nc(/C=C/c3ccccc3)nc(N3CCOCC3)n2)cc1`, in the assay on U-87 MG, the pIC50 was 5.32. Also, the result in the assay on U-87MG ATCC [3], in the assay on U-87MG ATCC [4], with U-87MG ATCC [5], in the assay on U-87MG ATCC [6], with U-87MG ATCC [7] and in the assay with U-87MG ATCC [8] was Active. Besides, the result with U-87MG ATCC [9], in the assay on U-87MG ATCC [2] and in the assay with U-87MG ATCC [1] was Active.
